# Reference: ChEMBL document CHEMBL1122321, “Synthesis and transport applications of 3-aminobicyclo[3.2.1] octane-3-carboxylic acids” (1983)
# What was measured:
# Format in all cases: functional
# Rattus norvegicus [1] = species on record: Rattus norvegicus; assay: Inhibition of threonine (0.5*10e-4) uptake by rat Hepatoma cells(HTC) at the specified Conc of 10 mM expressed as nM/mg of protein/min
# In short: (§1)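 HTC hepatoma monolayers were grown in Medium 199 (pH 7.4, 26 mM NaHCO₃, antibiotics, 5–8% FBS) under 5% CO₂/95% air and seeded 3–4 days before testing. A 1-min uptake ran in Krebs-Ringer phosphate (pH 7.4, 37 °C), then the cells were washed with ice-cold Na⁺-free choline medium. Cells were extracted with 5% TCA and counted by scintillation. Protein was measured by modified Lowry with SDS and a BSA standard.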
# Rattus norvegicus [2] = species on record: Rattus norvegicus; assay: Inhibition of threonine (0.5*10e-4) uptake by rat Hepatoma cells(HTC) at the specified Conc of 2.5 mM expressed as nM/mg of protein/min; in short: as §1
# Mus musculus [3] = assay: Inhibition of MeAIB(10e-4) uptake by Ehrlich cell at the specified Conc of 2.5 mM expressed as mM/kg of cell water/min
# In short: (§2)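 ¹⁴C-MeAIB uptake by Ehrlich ascites tumor cells propagated in Swiss white mice and washed in Na⁺-free media. Uptake ran for 1 min at 37 °C in 5% cell suspensions in Na⁺-containing Krebs-Ringer bicarbonate under 5% CO₂–O₂ (pH 7.4). Stopped by ice-cold dilution and centrifugation. ¹⁴C in the medium and in a sulfosalicylic acid cell extract was counted by liquid scintillation. Extracellular water was measured by sucrose.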
# Rattus norvegicus [4] = species on record: Rattus norvegicus; assay: Inhibition of threonine (0.5*10e-4) uptake by rat Hepatoma cells(HTC) at the specified Conc of 0.5 mM expressed as nM/mg of protein/min; in short: as §1
# Mus musculus [5] = assay: Inhibition of MeAIB(10e-4) uptake by Ehrlich cell at the specified Conc of 0.5 mM expressed as mM/kg of cell water/min; in short: as §2
# Mus musculus [6] = assay: Inhibition of MeAIB(10e-4) uptake by Ehrlich cell at the specified Conc of 0.25 mM expressed as mM/kg of cell water/min; in short: as §2
# Mus musculus [7] = assay: Inhibition of MeAIB(10e-4) uptake by Ehrlich cell at the specified Conc of 10 mM expressed as mM/kg of cell water/min; in short: as §2
SMILES,Thr uptake (Rattus norvegicus [1]),Thr uptake (Rattus norvegicus [2]),MeAIB uptake (Mus musculus [3]),Thr uptake (Rattus norvegicus [4]),MeAIB uptake (Mus musculus [5]),MeAIB uptake (Mus musculus [6]),MeAIB uptake (Mus musculus [7])
CC(O)C(N)C(=O)O (stereo not drawn),0.12,–,–,–,–,–,–
N[C@]1(C(=O)O)C[C@@H]2CC[C@@H](C2)C1,3.45,3.52,0.64,3.81,0.66,0.67,0.61
